Structures can show the parent of a compound that is named as a salt.
Legend:
[1] = test system: BT-549; assay: Antiproliferative activity against human BT549 cells after 48 hrs by MTT assay; assay type: functional, cell-based; details: BT-549, 48 h
Outline: (§1)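 MTT read-out. Cells were seeded at 5 × 10^3 per well in DMEM or RPMI with 10% FBS and grown 24 h at 37 °C in CO2. Compound dilutions in medium, with vehicle control, were then added for 48 h. MTT (0.5 mg/mL in medium) was given for 4 h, formazan was dissolved in DMSO, and A570 was read. IC50 was taken from concentration–response curves as mean ± SD of three experiments run in triplicate.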

[2] = test system: A549; assay: Antiproliferative activity against human A549 cells after 48 hrs by MTT assay; assay type: functional, cell-based; details: A549, 48 h; outline: as §1
[3] = test system: MDA-MB-231; assay: Antiproliferative activity against human MDA-MB-231 cells after 48 hrs by MTT assay; assay type: functional, cell-based; details: MDA-MB-231, 48 h; outline: as §1
[4] = test system: 4T1; assay: Antiproliferative activity against mouse 4T1 cells after 48 hrs by MTT assay; assay type: functional, cell-based; details: 4T1, 48 h; outline: as §1
[5] = test system: PC-3; assay: Antiproliferative activity against human PC3 cells after 48 hrs by MTT assay; assay type: functional, cell-based; details: PC-3, 48 h; outline: as §1
[6] = test system: DU-145; assay: Antiproliferative activity against human DU145 cells after 48 hrs by MTT assay; assay type: functional, cell-based; details: DU-145, 48 h; outline: as §1
[7] = test system: HGC-27; assay: Antiproliferative activity against human HGC27 cells after 48 hrs by MTT assay; assay type: functional, cell-based; details: HGC-27, 48 h; outline: as §1
[8] = test system: HeLa; assay: Antiproliferative activity against human HeLa cells after 48 hrs by MTT assay; assay type: functional, cell-based; outline: as §1
[9] = test system: MDA-MB-231; assay: Potency index, ratio of curcumin IC50 to compound IC50 for human MDA-MB-231 cells; assay type: functional
[10] = test system: BT-549; assay: Potency index, ratio of curcumin IC50 to compound IC50 for human BT549 cells; assay type: functional
[11] = test system: PC-3; assay: Potency index, ratio of curcumin IC50 to compound IC50 for human PC3 cells; assay type: functional
[12] = test system: DU-145; assay: Potency index, ratio of curcumin IC50 to compound IC50 for human DU145 cells; assay type: functional
[13] = species: Sus scrofa; assay: Inhibition of porcine brain tubulin polymerization assessed as reduction in incorporation of fluorescent reporter at 10 uM by fluorescence based assay relative to control
Outline: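 Cell-free mix contained porcine brain tubulin (2 mg/mL) in 80 mM PIPES pH 6.9 with 2.0 mM MgCl2, 0.5 mM EGTA, 1.0 mM GTP and glycerol, with or without compound. Polymerization was tracked as a time-dependent fluorescence rise from reporter incorporation (ex 360, em 440 nm), with nocodazole as positive control. Inhibition was scored versus the untreated control. For IC50, the concentration giving 50% inhibition of assembly was used.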

Row | IC50 [1] [µM] | IC50 [2] [µM] | IC50 [3] [µM] | IC50 [4] [µM] | IC50 [5] [µM] | IC50 [6] [µM] | IC50 [8] [µM] | inhibition [13] [%] | SMILES | IC50 [7] [µM] | Ratio IC50 [9] | Ratio IC50 [10] | Ratio IC50 [11] | Ratio IC50 [12]
1 | > 50 | > 50 | > 50 | > 50 | > 50 | > 50 | > 50 | – | O=C(/C=C/c1ccc(Cl)cc1)/C=C/c1cn(Cc2ccccc2)c2ccccc12 | > 50 | – | – | – | –
2 | 50.4 | > 50 | > 50 | > 50 | > 50 | > 50 | 50 | – | COc1ccc(/C=C/C(=O)/C=C/c2cn(Cc3ccc(Cl)cc3)c3ccccc23)cc1 | > 50 | – | – | – | –
3 | > 50 | > 50 | > 50 | > 50 | > 50 | > 50 | > 50 | – | COc1ccc(OC)c(/C=C/C(=O)/C=C/c2cn(Cc3ccc(C(F)(F)F)cc3)c3ccccc23)c1 | > 50 | – | – | – | –
4 | 30.1 | > 50 | > 50 | 40 | > 50 | > 50 | > 50 | – | COc1ccc(/C=C/C(=O)/C=C/c2cn(Cc3ccc(F)cc3)c3ccccc23)cc1OC | 50.3 | – | – | – | –
5 | 0.0547 | 0.172 | 0.117 | – | 0.0276 | 0.0723 | – | – | CC[C@]1(O)C[C@H]2CN(CCc3c([nH]c4ccccc34)[C@@](C(=O)OC)(c3cc4c(cc3OC)N(C=O)[C@H]3[C@@](O)(C(=O)OC)[C@H](OC(C)=O)[C@]5(CC)C=CCN6CC[C@]43[C@@H]65)C2)C1 [VINCRISTINE SULFATE] | – | – | – | – | –
6 | > 50 | > 50 | > 50 | > 50 | > 50 | > 50 | 50.1 | – | COc1cc(OC)c(/C=C/C(=O)/C=C/c2cn(Cc3ccccc3)c3ccccc23)c(OC)c1 | > 50 | – | – | – | –
7 | > 50 | > 50 | > 50 | > 50 | > 50 | > 50 | > 50 | – | COc1ccc(OC)c(/C=C/C(=O)/C=C/c2cn(Cc3ccccc3)c3ccccc23)c1 | > 50 | – | – | – | –
8 | 50.1 | > 50 | > 50 | > 50 | > 50 | > 50 | 50.9 | – | COc1ccc(OC)c(/C=C/C(=O)/C=C/c2cn(Cc3ccc(F)cc3)c3ccccc23)c1 | > 50 | – | – | – | –
9 | 25.2 | > 50 | > 50 | 25.9 | > 50 | > 50 | 50.6 | – | COc1cc(OC)c(OC)cc1/C=C/C(=O)/C=C/c1cn(Cc2ccc(C(F)(F)F)cc2)c2ccccc12 | 40.1 | – | – | – | –
10 | > 50 | > 50 | > 50 | > 50 | > 50 | > 50 | 40.1 | – | COc1cc(OC)c(/C=C/C(=O)/C=C/c2cn(Cc3cccc(F)c3)c3ccccc23)c(OC)c1 | > 50 | – | – | – | –
11 | > 50 | > 50 | > 50 | > 50 | > 50 | > 50 | > 50 | – | COc1ccc(/C=C/C(=O)/C=C/c2cn(Cc3ccc(C(F)(F)F)cc3)c3ccccc23)cc1 | > 50 | – | – | – | –
12 | 10.5 | – | 46.4 | 13.9 | 3.12 | – | – | – | COc1cc(OC)c(/C=C/C(=O)/C=C/c2c[nH]c3ccccc23)c(OC)c1 | – | 0.3 | 2.4 | 3.9 | –
13 | 4.69 | 30.2 | 15.7 | 21.9 | 5.52 | 13.3 | 6.44 | 39.7 | COc1ccc(/C=C/C(=O)/C=C/c2c[nH]c3ccccc23)cc1OC | 7.45 | 1 | 5.3 | 2.2 | 2.1
14 | 31.4 | 45.1 | 32 | 21.6 | 3.51 | 13.6 | – | – | COc1ccc(/C=C/C(=O)/C=C/c2c[nH]c3ccccc23)cc1 | 24 | – | – | – | –
15 | > 50 | > 50 | > 50 | > 50 | > 50 | > 50 | > 50 | – | COc1cc(OC)c(/C=C/C(=O)/C=C/c2cn(Cc3ccc(C(F)(F)F)cc3)c3ccccc23)c(OC)c1 | > 50 | – | – | – | –
16 | 40.4 | > 50 | > 50 | > 50 | > 50 | > 50 | > 50 | – | COc1ccc(/C=C/C(=O)/C=C/c2cn(Cc3cccc(F)c3)c3ccccc23)cc1 | > 50 | – | – | – | –
17 | 30.1 | > 50 | 50.2 | 40.2 | > 50 | > 50 | 25.2 | – | O=C(/C=C/c1ccc(Cl)cc1)/C=C/c1c[nH]c2ccccc12 | 50 | – | – | – | –
18 | > 50 | > 50 | > 50 | > 50 | > 50 | > 50 | > 50 | – | COc1cc(OC)c(/C=C/C(=O)/C=C/c2cn(Cc3ccc(F)cc3)c3ccccc23)c(OC)c1 | 50.8 | – | – | – | –
19 | 50.1 | > 50 | > 50 | > 50 | > 50 | > 50 | 50.5 | – | COc1ccc(/C=C/C(=O)/C=C/c2cn(Cc3ccc(OC(F)(F)F)cc3)c3ccccc23)cc1OC | > 50 | – | – | – | –
20 | > 50 | > 50 | > 50 | > 50 | > 50 | > 50 | 40.9 | – | COc1cc(OC)c(/C=C/C(=O)/C=C/c2cn(Cc3ccc(Cl)cc3)c3ccccc23)c(OC)c1 | > 50 | – | – | – | –
21 | 24.9 | – | 15.8 | – | 12.2 | 28.4 | 25.4 | – | COc1cc(/C=C/C(=O)CC(=O)/C=C/c2ccc(O)c(OC)c2)ccc1O [CURCUMIN] | – | – | – | – | –
22 | 40.6 | > 50 | > 50 | 40.8 | > 50 | > 50 | 50.1 | – | COc1cc(OC)c(OC)cc1/C=C/C(=O)/C=C/c1cn(Cc2ccccc2)c2ccccc12 | > 50 | – | – | – | –
23 | 40.1 | > 50 | > 50 | 50.2 | > 50 | > 50 | > 50 | – | COc1ccc(/C=C/C(=O)/C=C/c2cn(Cc3ccccc3)c3ccccc23)cc1 | > 50 | – | – | – | –
24 | > 50 | > 50 | > 50 | > 50 | > 50 | > 50 | > 50 | – | COc1ccc(/C=C/C(=O)/C=C/c2cn(Cc3ccc(F)cc3)c3ccccc23)cc1 | > 50 | – | – | – | –
25 | 25.1 | 50.1 | > 50 | 25.2 | > 50 | > 50 | 30.7 | – | COc1cc(OC)c(OC)cc1/C=C/C(=O)/C=C/c1cn(Cc2ccc(F)cc2)c2ccccc12 | 40.2 | – | – | – | –
